Measurements published in ChEMBL document CHEMBL1155976, “Synthesis and preliminary pharmacological evaluation of imidazo[2,1-f]purine-2,4-dione derivatives” (Eur J Med Chem, 2009).
The source made the active and inactive calls. The rule behind the calls is not given here.

How the values were obtained:
Mus musculus [1] = experiment: Agonist activity at 5HT1A receptor in ip dosed Swiss albino mouse assessed as decrease in rectal temperature; format: functional, organism-based
How it was run: (§1)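 Male Albino Swiss mice (24–28 g), free food and water, room at 20 ± 1 °C; test agent suspended in 1% aqueous Tween 80, given ip at 10 ml/kg. Rectal temperature read with a thermometer at 30, 60, 90 and 120 min after dosing. Result expressed as Δt from basal temperature taken at the start; six to ten animals per group, each used once.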

Mus musculus [2] = experiment: Agonist activity at 5HT1A receptor in Swiss albino mouse assessed as decrease in rectal temperature at 10 mg/kg, ip after 60 mins; format: functional, organism-based; design: dose 10 mg/kg; how it was run: as §1
Mus musculus [3] = experiment: Agonist activity at 5HT1A receptor in Swiss albino mouse assessed as decrease in rectal temperature at 10 mg/kg, ip after 30 mins; format: functional, organism-based; design: dose 10 mg/kg; how it was run: as §1
D(2) dopamine receptor = D(2) dopamine receptor (Rattus norvegicus, UniProt P61169); experiment: Displacement of [3H]spiperone from dopamine D2 receptor in rat striatum membrane after 30 mins by liquid scintillation counting; format: cell membranes
Sequence of D(2) dopamine receptor (P61169 whole entry): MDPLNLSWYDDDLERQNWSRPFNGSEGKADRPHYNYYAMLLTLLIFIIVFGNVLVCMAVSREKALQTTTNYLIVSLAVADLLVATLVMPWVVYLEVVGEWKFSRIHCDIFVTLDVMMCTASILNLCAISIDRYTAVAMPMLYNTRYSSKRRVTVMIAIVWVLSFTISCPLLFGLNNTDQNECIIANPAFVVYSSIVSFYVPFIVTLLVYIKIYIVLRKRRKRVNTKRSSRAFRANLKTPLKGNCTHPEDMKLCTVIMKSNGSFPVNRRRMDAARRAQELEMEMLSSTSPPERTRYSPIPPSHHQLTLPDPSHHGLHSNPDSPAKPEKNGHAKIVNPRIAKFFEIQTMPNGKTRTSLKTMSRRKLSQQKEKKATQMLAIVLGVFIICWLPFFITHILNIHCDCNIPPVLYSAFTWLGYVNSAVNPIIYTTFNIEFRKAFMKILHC
How it was run: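 Rat striatum homogenised in 50 mM potassium phosphate pH 7.4 and spun twice at 20000 × g. Membranes (3 mg wet weight) incubated with 1 nM [3H]-spiperone and test agent in 0.5 ml for 30 min at 37 °C. Nonspecific binding with (+)butaclamol. GF/B filtration, two washes with ice-cold buffer, scintillation counting; Ki from ≥3 experiments, 10 concentrations in triplicate.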

Mus musculus [4] = experiment: Agonist activity at 5HT1A receptor in Swiss albino mouse assessed as decrease in rectal temperature at 5 mg/kg, ip after 30 mins; format: functional, organism-based; design: dose 5 mg/kg; how it was run: as §1
[5] = target: 5-hydroxytryptamine receptor 2A (Rattus norvegicus, UniProt P14842); experiment: Displacement of [3H]ketanserin from 5HT2A receptor in rat cerebral cortex after 20 mins by liquid scintillation counting; format: tissue-based
Sequence of 5-hydroxytryptamine receptor 2A (P14842 whole entry): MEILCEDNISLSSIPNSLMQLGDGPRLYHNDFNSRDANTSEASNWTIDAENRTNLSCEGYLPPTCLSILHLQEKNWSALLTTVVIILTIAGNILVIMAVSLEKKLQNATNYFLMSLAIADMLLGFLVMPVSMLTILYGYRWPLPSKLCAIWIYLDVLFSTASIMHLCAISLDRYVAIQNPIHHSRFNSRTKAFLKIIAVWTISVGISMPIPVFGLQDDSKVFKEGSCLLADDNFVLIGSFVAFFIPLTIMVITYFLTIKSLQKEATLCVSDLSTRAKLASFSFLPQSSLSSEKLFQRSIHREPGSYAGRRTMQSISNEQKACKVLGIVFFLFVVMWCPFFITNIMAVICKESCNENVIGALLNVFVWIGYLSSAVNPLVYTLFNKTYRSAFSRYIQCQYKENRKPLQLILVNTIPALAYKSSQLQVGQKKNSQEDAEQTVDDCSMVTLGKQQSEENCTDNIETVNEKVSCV
How it was run: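 Rat cerebral cortex homogenised in 50 mM Tris-HCl pH 7.7, spun at 32000 × g, preincubated 10 min at 37 °C, resuspended in 50 volumes. Incubated with 0.6 nM [3H]-ketanserin and test agent (10^-10 to 10^-4 M) at 37 °C for 20 min; mianserin as displacer. GF/B filtration, scintillation counting; Ki from ≥3 experiments, 10 concentrations in triplicate.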

[6] = target: T1, 5-hydroxytryptamine receptor 1A (Rattus norvegicus, UniProt P19327); experiment: Displacement of [3H]8-OH-DPAT from 5HT1A receptor in rat cerebral cortex after 15 mins by liquid scintillation counting; format: tissue-based
T1 sequence (P19327 whole entry): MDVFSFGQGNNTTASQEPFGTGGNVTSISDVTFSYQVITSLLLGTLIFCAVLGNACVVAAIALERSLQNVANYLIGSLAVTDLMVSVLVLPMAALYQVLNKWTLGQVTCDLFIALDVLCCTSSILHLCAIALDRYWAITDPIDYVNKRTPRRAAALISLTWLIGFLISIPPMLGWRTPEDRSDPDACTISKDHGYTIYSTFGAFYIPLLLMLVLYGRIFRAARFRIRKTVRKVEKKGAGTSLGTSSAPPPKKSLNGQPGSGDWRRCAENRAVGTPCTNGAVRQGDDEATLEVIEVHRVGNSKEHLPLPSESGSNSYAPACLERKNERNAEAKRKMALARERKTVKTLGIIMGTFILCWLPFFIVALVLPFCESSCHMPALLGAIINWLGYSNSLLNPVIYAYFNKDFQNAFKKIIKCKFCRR

Mus musculus [7] = experiment: Agonist activity at 5HT1A receptor in Swiss albino mouse assessed as decrease in rectal temperature at 10 mg/kg, ip after 90 mins; format: functional, organism-based; design: dose 10 mg/kg; how it was run: as §1
Mus musculus [8] = experiment: Agonist activity at 5HT1A receptor in Swiss albino mouse assessed as decrease in rectal temperature at 5 mg/kg, ip after 120 mins; format: functional, organism-based; design: dose 5 mg/kg; how it was run: as §1
Mus musculus [9] = experiment: Agonist activity at 5HT1A receptor in Swiss albino mouse assessed as decrease in rectal temperature at 10 mg/kg, ip after 120 mins; format: functional, organism-based; design: dose 10 mg/kg; how it was run: as §1
Mus musculus [10] = experiment: Agonist activity at 5HT1A receptor in Swiss albino mouse assessed as decrease in rectal temperature at 10 mg/kg, ip after 30 mins in presence of WAY 100635 administered 15 mins before drug challenge; format: functional, organism-based; design: dose 10 mg/kg
How it was run: (§2)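 Male Albino Swiss mice (24–28 g). WAY 100635 (0.1 mg/kg, sc, in distilled water) given 15 min before test agent (ip, suspended in 1% Tween 80, 10 ml/kg). Rectal temperature recorded 30 and 60 min after test agent injection. Expressed as Δt versus basal temperature at the start of the experiment.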

Mus musculus [11] = experiment: Anxiolytic activity in Swiss albino mouse assessed as number of punished crossings at 20 mg/kg, ip. administered 30 mins before test measured for 60s by four plate test; format: functional
How it was run: (§3)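 Male Albino Swiss mice. Box with four metal floor plates separated by 4 mm gaps; 120 V between adjacent plates for 0.5 s delivered on crossing. Mice explored 15 s before testing. Agent (ip, 1% Tween 80) given 30 min before the test. Punished crossings counted; n = 10 mice per group, mean ± SEM.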

Mus musculus [12] = experiment: Anxiolytic activity in Swiss albino mouse assessed as number of punished crossings at 30 mg/kg, ip administered 30 mins before test measured for 60s by four plate test; format: functional; conditions: route intraperitoneal; how it was run: as §3
Mus musculus [13] = experiment: Antidepressant activity in Swiss albino mouse assessed as reduction of immobility time at 20 mg/kg, ip administered 30 mins before test by forced swimming test; format: functional; conditions: route intraperitoneal
How it was run: (§4)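 Male Albino Swiss mice (24–28 g); agent suspended in 1% aqueous Tween 80, ip 10 ml/kg, 30 min before the test. Total immobility time scored over the last 4 min of a 6-min swim session. n = 8–10 mice per group; mean ± SEM, compared with vehicle.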

Mus musculus [14] = experiment: Antidepressant activity in Swiss albino mouse assessed as reduction of immobility time at 30 mg/kg, ip administered 30 mins before test by forced swimming test; format: functional; conditions: route intraperitoneal; how it was run: as §4
Mus musculus [15] = experiment: Antidepressant activity in Swiss albino mouse assessed as reduction of immobility time at 10 mg/kg, ip administered 30 mins before test by forced swimming test; format: functional; conditions: route intraperitoneal; how it was run: as §4
Mus musculus [16] = experiment: Sedative activity in Swiss albino mouse assessed as reduction on spontaneous locomotor activity at 20 mg/kg, ip administered 30 mins before test measured for 6 mins; format: ADME, organism-based; design: dose 20 mg/kg, route intraperitoneal; conditions: in vivo, 0.1 h
How it was run: (§5)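 Male Albino Swiss mice (24–28 g); agent ip in 1% Tween 80, 30 min before the test. Locomotor activity counted as number of crossings during 6-min and 30-min sessions. n = 8–10 mice per group; mean ± SEM versus vehicle.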

Mus musculus [17] = experiment: Sedative activity in Swiss albino mouse assessed as reduction on spontaneous locomotor activity at 20 mg/kg, ip administered 30 mins before test measured for 30 mins; format: ADME, organism-based; design: dose 20 mg/kg, route intraperitoneal; conditions: in vivo, 0.5 h; how it was run: as §5
Mus musculus [18] = experiment: Sedative activity in Swiss albino mouse assessed as reduction on spontaneous locomotor activity at 30 mg/kg, ip administered 30 mins before test measured for 6 mins; format: ADME, organism-based; design: dose 30 mg/kg, route intraperitoneal; conditions: in vivo, 0.1 h; how it was run: as §5
Mus musculus [19] = experiment: Sedative activity in Swiss albino mouse assessed as reduction on spontaneous locomotor activity at 30 mg/kg, ip administered 30 mins before test measured for 30 mins; format: ADME, organism-based; design: dose 30 mg/kg, route intraperitoneal; conditions: in vivo, 0.5 h; how it was run: as §5
Mus musculus [20] = species: Mus musculus; conditions: Swiss albino, 20 mg/kg
Mus musculus [21] = species: Mus musculus; conditions: Swiss albino, 20 mg/kg; remark: listed apart in the source
Mus musculus [22] = species: Mus musculus; conditions: Swiss albino, 20 mg/kg; remark: listed apart in the source
Mus musculus [23] = species: Mus musculus; conditions: Swiss albino, 20 mg/kg; remark: listed apart in the source
Mus musculus [24] = species: Mus musculus; conditions: Swiss albino, 20 mg/kg; remark: listed apart in the source
Mus musculus [25] = species: Mus musculus; conditions: Swiss albino, 20 mg/kg; remark: listed apart in the source
Mus musculus [26] = experiment: Agonist activity at 5HT1A receptor in Swiss albino mouse assessed as decrease in rectal temperature at 5 mg/kg, ip after 90 mins; format: functional, organism-based; design: dose 5 mg/kg; how it was run: as §1
Mus musculus [27] = experiment: Agonist activity at 5HT1A receptor in Swiss albino mouse assessed as decrease in rectal temperature at 5 mg/kg, ip after 60 mins; format: functional, organism-based; design: dose 5 mg/kg; how it was run: as §1
Mus musculus [28] = experiment: Agonist activity at 5HT1A receptor in Swiss albino mouse assessed as decrease in rectal temperature at 10 mg/kg, ip after 60 mins in presence of WAY 100635 administered 15 mins before drug challenge; format: functional, organism-based; design: dose 10 mg/kg; how it was run: as §2
Rattus norvegicus [29] = experiment: Behavioral activity in Wistar rat assessed as induction of lower lip retraction at 10 to 20 mg/kg, ip; format: functional, organism-based
How it was run: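 Male Wistar rats (290–310 g); agent ip in 1% Tween 80 at 2 ml/kg. Rats housed singly in cages and scored 15, 30 and 45 min after dosing: 0 = lower incisors not visible, 0.5 = partly, 1 = fully visible. Maximum total score 3 per rat.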

Rattus norvegicus [30] = experiment: Behavioral activity in Wistar rat assessed as reduction of 8-OH-DPAT-induced lower lip retraction at 10 to 20 mg/kg, ip administered 45 mins before 8-OH-DPAT challenge; format: functional, organism-based

Structure (SMILES): COc1ccccc1N1CCN(CCCn2c(-c3ccccc3)cn3c4c(=O)n(C)c(=O)n(C)c4nc23)CC1
- Activity (Mus musculus [1]): Dose-dependent effect
- deltaT (Mus musculus [2]): -0.6 °C
- deltaT (Mus musculus [3]): -2 °C
- Ki (D(2) dopamine receptor): 143 nM
- deltaT (Mus musculus [4]): -0.7 °C
- Ki [5]: > 1000 nM
- Ki [6]: 5.6 nM
- deltaT (Mus musculus [7]): -0.6 °C
- deltaT (Mus musculus [8]): 0 °C
- deltaT (Mus musculus [9]): -0.5 °C
- deltaT (Mus musculus [10]): -0.9 °C
- Activity (Mus musculus [11]): 3.5
- Activity (Mus musculus [12]): 3.2
- Activity (Mus musculus [13]): 169.3 s
- Activity (Mus musculus [14]): 172 s

Structure (SMILES): COc1ccccc1N1CCN(CCCn2ccn3c4c(=O)n(C)c(=O)n(C)c4nc23)CC1
- Activity (Mus musculus [1]): Dose-dependent effect
- deltaT (Mus musculus [2]): -0.6 °C
- deltaT (Mus musculus [3]): -0.7 °C
- Ki (D(2) dopamine receptor): 839 nM
- Ki [5]: > 1000 nM
- Ki [6]: 25.4 nM
- deltaT (Mus musculus [7]): -0.3 °C
- Activity (Mus musculus [11]): 2.5
- Activity (Mus musculus [12]): 2.5
- Activity (Mus musculus [15]): 134.2 s
- Activity (Mus musculus [13]): 104.8 s
- Activity (Mus musculus [14]): 101.3 s
- Activity (Mus musculus [16]): 353.4
- Activity (Mus musculus [17]): 925.8
- Activity (Mus musculus [18]): 198
- Activity (Mus musculus [19]): 567.6
- deltaT (Mus musculus [20]): -1.3 °C
- deltaT (Mus musculus [21]): -1.8 °C
- deltaT (Mus musculus [22]): -1 °C
- deltaT (Mus musculus [23]): -1.1 °C
- deltaT (Mus musculus [24]): -0.9 °C
- deltaT (Mus musculus [25]): -0.5 °C

Structure (SMILES): Cn1c(=O)c2c(nc3nc(NCCCN4CCN(c5ccccc5)CC4)c(Br)cn32)n(C)c1=O
- Ki [5]: 297 nM

Structure (SMILES): COc1ccccc1N1CCN(CCCn2c(C)cn3c4c(=O)n(C)c(=O)n(C)c4nc23)CC1
- Activity (Mus musculus [1]): Dose-dependent effect
- deltaT (Mus musculus [26]): -0.3 °C
- deltaT (Mus musculus [2]): -0.5 °C
- deltaT (Mus musculus [27]): -0.4 °C
- deltaT (Mus musculus [3]): -0.9 °C
- Ki (D(2) dopamine receptor): 345 nM
- deltaT (Mus musculus [4]): -0.4 °C
- Ki [5]: > 1000 nM
- Ki [6]: 16.8 nM
- deltaT (Mus musculus [7]): -0.6 °C
- deltaT (Mus musculus [8]): -0.1 °C
- deltaT (Mus musculus [9]): -0.2 °C
- deltaT (Mus musculus [10]): -1 °C
- deltaT (Mus musculus [28]): -0.9 °C
- Activity (Rattus norvegicus [29]): inactive
- Activity (Rattus norvegicus [30]): inactive

Structure (SMILES): Cn1c(=O)c2c(nc3n2CC(C(=O)NCCN2CCN(c4ccccc4)CC2)N3)n(C)c1=O (stereo unspecified)
- Ki [6]: > 1000 nM

Structure (SMILES): Cn1c(=O)c2c(nc3n(CCCN4CCN(c5cccc(Cl)c5)CC4)ccn23)n(C)c1=O
- Ki (D(2) dopamine receptor): > 1000 nM
- Ki [5]: 91.5 nM
- Ki [6]: > 1000 nM

Structure (SMILES): Cc1cn2c3c(=O)n(C)c(=O)n(C)c3nc2n1CCCN1CCN(c2ccccc2)CC1
- Ki (D(2) dopamine receptor): > 1000 nM
- Ki [5]: > 1000 nM
- Ki [6]: 76.4 nM
